In ChEMBL document CHEMBL3272012, “5-(Tetradecyloxy)-2-furancarboxylic acid and related hypolipidemic fatty acid-like alkyloxyarylcarboxylic acids” (J Med Chem, 1977):
Active and inactive are the calls of the source. The rule behind the calls is not given here.

Columns and labels:
Rattus norvegicus [1] = assay: Increase in cholesterol level in Wistar rat liver at 403 umol/kg/day administered through diet for 4 days; assay type: ADME, organism-based; conditions: in vivo, po, 96 h
Rattus norvegicus [2] = assay: Increase in liver weight in Wistar rat at 403 umol/kg/day administered through diet for 4 days; assay type: ADME, organism-based; conditions: in vivo, po, 96 h
Rattus norvegicus [3] = assay: Hypolipidemic activity in Wistar rat assessed as reduction in plasma triglyceride level at 403 umol/kg/day administered through diet for 4 days; assay type: functional; conditions: 96 h
Rattus norvegicus [4] = assay: Hypolipidemic activity in Wistar rat assessed as reduction in plasma cholesterol level at 403 umol/kg/day administered through diet for 4 days; assay type: functional; conditions: 96 h
In short: (§1)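 Young male Wistar rats, 170-190 g at start, in groups of six, given compound mixed into Purina Lab Chow ad libitum for 4 or 10 days as stated. Daily dose was calculated from food consumption and body weight. Plasma was taken by cardiac puncture at the end and cholesterol measured by automated procedure. Results are % reduction versus a concurrent untreated control group, with Student's t test.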

Rattus norvegicus [5] = assay: Increase in cholesterol level in Wistar rat liver at 410 umol/kg/day administered through diet for 4 days; assay type: ADME, organism-based; conditions: in vivo, po, 96 h
Rattus norvegicus [6] = assay: Inhibition of cholesterol biosynthesis in Ad Lib fed Wistar rat liver assessed as sodium [1-14C]acetate incorporation at 154 mg/kg/day administered through diet for 7 days measured 1 hr after labeled acetate challenge by liquid scintillation spectrometry (reference value: 12.7 +/- 2.6 x 10^-3 dpm); assay type: functional
Rattus norvegicus [7] = assay: Inhibition of fatty acid biosynthesis in Ad Lib fed Wistar rat liver assessed as sodium [1-14C]acetate incorporation at 154 mg/kg/day administered through diet for 7 days measured 1 hr after labeled acetate challenge by liquid scintillation spectrometry (reference value: 27.2 +/- 4.8 x 10^-3 dpm); assay type: functional
Rattus norvegicus [8] = assay: Inhibition of cholesterol biosynthesis in meal fed Wistar rat liver assessed as sodium [1-14C]acetate incorporation at 95 mg/kg/day administered through diet for 7 days measured 1 hr after labeled acetate challenge by liquid scintillation spectrometry (reference value: 41.3 +/- 3.2 x 10^-3 dpm); assay type: functional
Rattus norvegicus [9] = assay: Inhibition of cholesterol synthesis in Wistar rat liver assessed as drug incorporation into triglycerides administered for 2 weeks by gas chromatography; assay type: functional, organism-based
Rattus norvegicus [10] = assay: Hypolipidemic activity in Wistar rat assessed as reduction in plasma triglyceride level at 154 umol/kg/day administered through diet for 10 days; assay type: functional; conditions: 240 h
In short: (§2)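 Young male Wistar rats, 170-190 g initial weight, six per group, fed drug mixed thoroughly into Purina Lab Chow ad libitum for the stated days; daily dose calculated from food consumption and body weight. Bled by cardiac puncture at end; plasma cholesterol and triglycerides by automated procedures, expressed as percent reduction versus simultaneous untreated controls; Student's t test.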

Rattus norvegicus [11] = assay: Inhibition of fatty acid biosynthesis in meal fed Wistar rat liver assessed as sodium [1-14C]acetate incorporation at 95 mg/kg/day administered through diet for 7 days measured 1 hr after labeled acetate challenge by liquid scintillation spectrometry (reference value: 182 +/- 22 x 10^-3 dpm); assay type: functional
Rattus norvegicus [12] = assay: Increase in liver weight in Wistar rat at 583 umol/kg/day administered through diet for 10 days; assay type: ADME, organism-based; conditions: in vivo, po, 240 h
Rattus norvegicus [13] = assay: Increase in cholesterol level in Wistar rat liver at 154 umol/kg/day administered through diet for 10 days; assay type: ADME, organism-based; conditions: in vivo, po, 240 h
Rattus norvegicus [14] = assay: Hypolipidemic activity in Wistar rat assessed as reduction in plasma cholesterol level at 410 umol/kg/day administered through diet for 4 days; assay type: functional; conditions: 96 h; in short: as §1
Rattus norvegicus [15] = assay: Inhibition of cholesterol synthesis in Wistar rat liver assessed as drug incorporation into cholesterol ester administered for 2 weeks by gas chromatography; assay type: functional, organism-based
Rhesus monkey [16] = assay: Hypolipidemic activity in rhesus monkey assessed as reduction in plasma cholesterol level at 308 umol/kg/day administered for 28 days; assay type: functional; conditions: Macaca mulatta, 672 h
Rattus norvegicus [17] = assay: Increase in cholesterol level in Wistar rat liver at 314 umol/kg/day administered through diet for 10 days; assay type: ADME, organism-based; conditions: in vivo, po, 240 h
Rattus norvegicus [18] = assay: Increase in cholesterol level in Wistar rat liver at 583 umol/kg/day administered through diet for 10 days; assay type: ADME, organism-based; conditions: in vivo, po, 240 h
Rattus norvegicus [19] = assay: Inhibition of fatty acid synthesis in Wistar rat liver assessed as drug incorporation into phospholipid administered for 2 weeks by gas chromatography; assay type: functional, organism-based
Rattus norvegicus [20] = assay: Increase in liver weight in Wistar rat at 314 umol/kg/day administered through diet for 10 days; assay type: ADME, organism-based; conditions: in vivo, po, 240 h
Rattus norvegicus [21] = assay: Increase in liver weight in Wistar rat at 410 umol/kg/day administered through diet for 4 days; assay type: ADME, organism-based; conditions: in vivo, po, 96 h
Rattus norvegicus [22] = assay: Hypolipidemic activity in Wistar rat assessed as reduction in plasma triglyceride level at 410 umol/kg/day administered through diet for 4 days; assay type: functional; conditions: 96 h
Rattus norvegicus [23] = assay: Hypolipidemic activity in Wistar rat assessed as reduction in plasma triglyceride level at 583 umol/kg/day administered through diet for 10 days; assay type: functional; conditions: 240 h
Rattus norvegicus [24] = assay: Hypolipidemic activity in Wistar rat assessed as reduction in plasma cholesterol level at 314 umol/kg/day administered through diet for 10 days; assay type: functional; conditions: 240 h; in short: as §1
Rattus norvegicus [25] = assay: Hypolipidemic activity in Wistar rat assessed as reduction in plasma cholesterol level at 583 umol/kg/day administered through diet for 10 days; assay type: functional; conditions: 240 h
In short: (§3)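 Young male Wistar rats (initial weight 170-190 g), groups of six, fed compound mixed into Purina Lab Chow ad libitum for 4 or 10 days; daily dose calculated from food consumption and body weight. Bled by cardiac puncture; plasma cholesterol and triglycerides by automated procedures; percent reduction versus simultaneous untreated controls, Student's t test.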

Rattus norvegicus [26] = assay: Hypolipidemic activity in Wistar rat assessed as reduction in plasma cholesterol level at 154 umol/kg/day administered through diet for 10 days; assay type: functional; conditions: 240 h; in short: as §1
Rhesus monkey [27] = assay: Hypolipidemic activity in rhesus monkey assessed as reduction in plasma cholesterol level at 92 umol/kg/day administered for 28 days; assay type: functional; conditions: Macaca mulatta, 672 h
Rattus norvegicus [28] = assay: Hypolipidemic activity in Wistar rat assessed as reduction in plasma triglyceride level at 314 umol/kg/day administered through diet for 10 days; assay type: functional; conditions: 240 h; in short: as §2
Rattus norvegicus [29] = assay: Increase in liver weight in Wistar rat at 154 umol/kg/day administered through diet for 10 days; assay type: ADME, organism-based; conditions: in vivo, po, 240 h
Rattus norvegicus [30] = assay: Increase in liver weight in Wistar rat at 358 umol/kg/day administered through diet for 10 days; assay type: ADME, organism-based; conditions: in vivo, po, 240 h
Rattus norvegicus [31] = assay: Hypolipidemic activity in Wistar rat assessed as reduction in plasma cholesterol level at 96 umol/kg/day administered through diet for 10 days; assay type: functional; conditions: 240 h; in short: as §2
Rattus norvegicus [32] = assay: Increase in liver weight in Wistar rat at 96 umol/kg/day administered through diet for 10 days; assay type: ADME, organism-based; conditions: in vivo, po, 240 h
Rattus norvegicus [33] = assay: Hypolipidemic activity in Wistar rat assessed as reduction in plasma cholesterol level at 358 umol/kg/day administered through diet for 10 days; assay type: functional; conditions: 240 h; in short: as §1
Rattus norvegicus [34] = assay: Hypolipidemic activity in Wistar rat assessed as reduction in plasma triglyceride level at 96 umol/kg/day administered through diet for 10 days; assay type: functional; conditions: 240 h
Rattus norvegicus [35] = assay: Hypolipidemic activity in Wistar rat assessed as reduction in plasma triglyceride level at 193 umol/kg/day administered through diet for 10 days; assay type: functional; conditions: 240 h; in short: as §2
Rattus norvegicus [36] = assay: Hypolipidemic activity in Wistar rat assessed as reduction in plasma cholesterol level at 193 umol/kg/day administered through diet for 10 days; assay type: functional; conditions: 240 h; in short: as §1
Rattus norvegicus [37] = assay: Hypolipidemic activity in Wistar rat assessed as reduction in plasma triglyceride level at 358 umol/kg/day administered through diet for 10 days; assay type: functional; conditions: 240 h
In short: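 Young male Wistar rats, 170-190 g at start, six per group, given compound mixed into Purina Lab Chow, fed ad libitum for 4 or 10 days. Daily dose calculated from food consumption and body weight. Rats bled by cardiac puncture at end of treatment. Plasma triglycerides determined by automated procedure. Expressed as percent reduction versus a concurrent untreated control group, Student's t test.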

Rattus norvegicus [38] = assay: Increase in cholesterol level in Wistar rat liver at 96 umol/kg/day administered through diet for 10 days; assay type: ADME, organism-based; conditions: in vivo, po, 240 h
Rattus norvegicus [39] = assay: Increase in liver weight in Wistar rat at 193 umol/kg/day administered through diet for 10 days; assay type: ADME, organism-based; conditions: in vivo, po, 240 h
Rattus norvegicus [40] = assay: Increase in cholesterol level in Wistar rat liver at 358 umol/kg/day administered through diet for 10 days; assay type: ADME, organism-based; conditions: in vivo, po, 240 h
Rattus norvegicus [41] = assay: Increase in cholesterol level in Wistar rat liver at 193 umol/kg/day administered through diet for 10 days; assay type: ADME, organism-based; conditions: in vivo, po, 240 h
Rattus norvegicus [42] = assay: Increase in liver weight in Wistar rat at 443 umol/kg/day administered through diet for 4 days; assay type: ADME, organism-based; conditions: in vivo, po, 96 h
Rattus norvegicus [43] = assay: Increase in cholesterol level in Wistar rat liver at 443 umol/kg/day administered through diet for 4 days; assay type: ADME, organism-based; conditions: in vivo, po, 96 h
Rattus norvegicus [44] = assay: Hypolipidemic activity in Wistar rat assessed as reduction in plasma cholesterol level at 443 umol/kg/day administered through diet for 4 days; assay type: functional; conditions: 96 h
In short: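 Young male Wistar rats, 170-190 g initial weight, groups of six, given compound mixed thoroughly into Purina Lab Chow ad libitum for 4 or 10 days as stated. Daily dose calculated from food consumption and body weight. Bled by cardiac puncture at end of treatment; plasma cholesterol measured by automated procedure. Expressed as percent reduction versus simultaneous untreated control group; Student's t test.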

Rattus norvegicus [45] = assay: Hypolipidemic activity in Wistar rat assessed as reduction in plasma triglyceride level at 443 umol/kg/day administered through diet for 4 days; assay type: functional; conditions: 96 h; in short: as §3

CCCCCCCCCCCCCCOc1ccc(C(=O)n2ccnc2)o1
Activity (Rattus norvegicus [1]): 1% | Activity (Rattus norvegicus [2]): 14% | inhibition in vivo at 403 µmol/kg (Rattus norvegicus [3]): 39% | inhibition in vivo at 403 µmol/kg (Rattus norvegicus [4]): 22%

CCCCCCCCCCCCCCOc1ccc(C(=O)O)o1 [TOFA]
Activity (Rattus norvegicus [5]): 12% | Activity (Rattus norvegicus [6]): 14900 dpm | Activity (Rattus norvegicus [7]): 22800 dpm | Activity (Rattus norvegicus [8]): 40800 dpm | inhibition (Rattus norvegicus [9]): inactive | inhibition in vivo at 154 µmol/kg (Rattus norvegicus [10]): 27% | Activity (Rattus norvegicus [11]): 60000 dpm | Activity (Rattus norvegicus [12]): 33% | Activity (Rattus norvegicus [13]): 5% | inhibition in vivo at 410 µmol/kg (Rattus norvegicus [14]): 40% | inhibition (Rattus norvegicus [15]): inactive | inhibition in vivo at 308 µmol/kg (Rhesus monkey [16]): 24% | Activity (Rattus norvegicus [17]): 0% | Activity (Rattus norvegicus [18]): 0% | inhibition (Rattus norvegicus [19]): Active | Activity (Rattus norvegicus [20]): 15% | Activity (Rattus norvegicus [21]): 6% | inhibition in vivo at 410 µmol/kg (Rattus norvegicus [22]): 75% | inhibition in vivo at 583 µmol/kg (Rattus norvegicus [23]): 92% | inhibition in vivo at 314 µmol/kg (Rattus norvegicus [24]): 38% | inhibition in vivo at 583 µmol/kg (Rattus norvegicus [25]): 64% | inhibition in vivo at 154 µmol/kg (Rattus norvegicus [26]): 12% | inhibition in vivo at 92 µmol/kg (Rhesus monkey [27]): 10% | inhibition in vivo at 314 µmol/kg (Rattus norvegicus [28]): 61% | Activity (Rattus norvegicus [29]): 1%

CCCCCCCCCCCCCCOc1ccc(C(=O)CC(=O)OCC)cc1
Activity (Rattus norvegicus [30]): 3% | inhibition in vivo at 96 µmol/kg (Rattus norvegicus [31]): 13% | Activity (Rattus norvegicus [32]): 1% | inhibition in vivo at 358 µmol/kg (Rattus norvegicus [33]): 30% | inhibition in vivo at 96 µmol/kg (Rattus norvegicus [34]): 44% | inhibition in vivo at 193 µmol/kg (Rattus norvegicus [35]): 43% | inhibition in vivo at 193 µmol/kg (Rattus norvegicus [36]): 20% | inhibition in vivo at 358 µmol/kg (Rattus norvegicus [37]): 59% | Activity (Rattus norvegicus [38]): 0% | Activity (Rattus norvegicus [39]): 1% | Activity (Rattus norvegicus [40]): 10% | Activity (Rattus norvegicus [41]): 11%

CCCCCCCCCCCCCCOc1ccc(C(=O)OCC)o1
Activity (Rattus norvegicus [42]): 6% | Activity (Rattus norvegicus [43]): 0% | inhibition in vivo at 443 µmol/kg (Rattus norvegicus [44]): 30% | inhibition in vivo at 443 µmol/kg (Rattus norvegicus [45]): 64%
